Data set [1] is described as follows: Drug level in normal rhesus monkey cerebellum assessed as standard uptake value at 81.2 MBq, iv after 10 mins by microPET. The format is ADME, organism-based, Macaca mulatta. To be noted: in vivo. In a few lines: (§1)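 One normal rhesus monkey, each tracer given iv via the vena saphena (81.2, 96.3 or 109.4 MBq), with 1 day between tracer injections. Dynamic brain μPET over 180 min used frames of 5 × 60 s, 5 × 120 s, 9 × 300 s and 12 × 600 s. Images were reconstructed by filtered back projection with a RAMP filter. Regional time-activity curves were expressed as SUV.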

The test system of the next data set is Blood. Put plainly: Drug level in NMRI mouse blood assessed as standard uptake value at 3.7 MBq/mL, iv after 60 mins by gamma counting. The format is ADME, organism-based. The settings on record: in vivo, 1 h. In a few lines: (§2)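 Male NMRI mice (30-40 g) were anaesthetised with isoflurane. Each received 0.1 mL of HPLC-purified tracer, diluted in 0.9% NaCl to 3.7 MBq/mL (ethanol ≤10%), via a tail vein. Mice were decapitated at 2 or 60 min. Organs were dissected, weighed and γ-counted with background correction. SUV = (organ cpm/organ weight)/(total recovered counts/body weight). Blood mass was taken as 7% of body mass.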

In another data set the test system is Cerebellum. The experiment in a line: Biodistribution in NMRI mouse cerebellum assessed per gram of tissue at 3.7 MBq/mL, iv after 2 mins by gamma counting. It counts as ADME, organism-based. To be noted: in vivo. An outline of the steps:
(§3)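 Male NMRI mice (30-40 g) under isoflurane (1.5-2.5% in oxygen) got 0.1 mL of HPLC-purified tracer diluted with 0.9% NaCl to 3.7 MBq/mL (ethanol ≤10%) via tail vein. Mice were decapitated at 2 or 60 min p.i., and organs, blood and urine were weighed and γ-counted. Values are background-corrected %ID or %ID/g, with blood mass taken as 7% of body mass.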

Data set [2] can be described thus: Drug level in normal rhesus monkey thalamus assessed as standard uptake value at 81.2 MBq, iv after 3.5 mins by microPET. The format is ADME, organism-based, Macaca mulatta. The settings on record: in vivo.
A further data set concerns Kidney. The experiment in a line: Biodistribution in NMRI mouse kidney at 3.7 MBq/mL, iv after 60 mins by gamma counting. The settings on record: in vivo, 1 h. It counts as ADME, organism-based. An outline of the steps:
as §3

In a further data set the test system is Stomach. Put plainly: Biodistribution in NMRI mouse stomach at 3.7 MBq/mL, iv after 2 mins by gamma counting. The format is ADME, organism-based. The settings on record: in vivo. An outline of the steps: as §3
Data set [3] in a line: Drug level in NMRI mouse spleen/pancreas assessed as standard uptake value at 3.7 MBq/mL, iv after 2 mins by gamma counting. It counts as ADME, organism-based. The settings on record: in vivo. In a few lines:
as §2

In another data set the test system is Intestine. Put plainly: Biodistribution in NMRI mouse intestine at 3.7 MBq/mL, iv after 60 mins by gamma counting. The format is ADME, organism-based. The settings on record: in vivo, 1 h. An outline of the steps:
as §3

A further data set relates to Heart. Put plainly: Biodistribution in NMRI mouse heart assessed per gram of tissue at 3.7 MBq/mL, iv after 60 mins by gamma counting. The settings on record: in vivo, 1 h. The format is ADME, organism-based. In a few lines:
as §3

Data set [4] is described as follows: Drug level in NMRI mouse cerebrum assessed as standard uptake value at 3.7 MBq/mL, iv after 2 mins by gamma counting. The settings on record: in vivo. The format is ADME, organism-based. In a few lines: as §2
Data set [5] has as its system Liver. The experiment in a line: Drug level in NMRI mouse liver assessed as standard uptake value at 3.7 MBq/mL, iv after 60 mins by gamma counting. It counts as ADME, organism-based. To be noted: in vivo, 1 h. In a few lines: as §2
The nature of data set [6]: Drug level in normal rhesus monkey thalamus assessed as standard uptake value at 81.2 MBq, iv after 57.5 mins by microPET. It counts as ADME, organism-based, Macaca mulatta. To be noted: in vivo.
Data set [7] relates to Liver. Put plainly: Biodistribution in NMRI mouse liver assessed per gram of tissue at 3.7 MBq/mL, iv after 60 mins by gamma counting. The format is ADME, organism-based. The settings on record: in vivo, 1 h. An outline of the steps:
as §3

The nature of data set [8]: Drug level in normal rhesus monkey frontal cortex assessed as standard uptake value at 81.2 MBq, iv after 0.5 mins by microPET. It counts as ADME, organism-based, Macaca mulatta. To be noted: in vivo. In a few lines:
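Single normal rhesus monkey; each tracer given iv via the vena saphena, with 1 day between tracer injections. Dynamic μPET ran 180 min (5×60 s, 5×120 s, 9×300 s, 12×600 s). Images were reconstructed by filtered back projection with a RAMP filter. Regional time-activity curves were expressed as SUV.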

A short description of data set [9]: Biodistribution in NMRI mouse cerebrum assessed per gram of tissue at 3.7 MBq/mL, iv after 2 mins by gamma counting. The format is ADME, organism-based. To be noted: in vivo. In a few lines:
as §3

The nature of data set [10]: Drug level in normal rhesus monkey thalamus assessed as standard uptake value at 96.3 MBq, iv after 22.5 mins by microPET. The format is ADME, organism-based, Macaca mulatta. To be noted: in vivo, 0.375 h.
The nature of data set [11]: Drug level in normal rhesus monkey parietal cortex assessed as standard uptake value at 96.3 MBq, iv after 165 mins by microPET. The format is ADME, organism-based, Macaca mulatta. The settings on record: in vivo, 2.75 h.
A short description of data set [12]: Drug level in normal rhesus monkey parietal cortex assessed as standard uptake value at 96.3 MBq, iv after 115 mins by microPET. It counts as ADME, organism-based, Macaca mulatta. To be noted: in vivo.
Data set [13] can be described thus: Drug level in normal rhesus monkey white matter assessed as standard uptake value at 96.3 MBq, iv after 22.5 mins by microPET. It counts as ADME, organism-based, Macaca mulatta. To be noted: in vivo, 0.375 h.
Data set [14] can be described thus: Drug level in normal rhesus monkey parietal cortex assessed as standard uptake value at 96.3 MBq, iv after 27.5 mins by microPET. To be noted: in vivo. It counts as ADME, organism-based, Macaca mulatta.
The nature of data set [15]: Drug level in normal rhesus monkey thalamus assessed as standard uptake value at 96.3 MBq, iv after 42.5 mins by microPET. It counts as ADME, organism-based, Macaca mulatta. The settings on record: in vivo.
Data set [16] in a line: Drug level in normal rhesus monkey cerebellum assessed as standard uptake value at 96.3 MBq, iv after 10 mins by microPET. The format is ADME, organism-based, Macaca mulatta. The settings on record: in vivo. In a few lines:
as §1

A short description of data set [17]: Drug level in normal rhesus monkey parietal cortex assessed as standard uptake value at 96.3 MBq, iv after 0.5 mins by microPET. It counts as ADME, organism-based, Macaca mulatta. The settings on record: in vivo.
The nature of data set [18]: Drug level in normal rhesus monkey pons assessed as standard uptake value at 109.4 MBq, iv after 0.375 mins by microPET. The format is ADME, organism-based, Macaca mulatta. To be noted: in vivo, 22 s.
Data set [19] is described as follows: Drug level in normal rhesus monkey white matter assessed as standard uptake value at 109.4 MBq, iv after 12.5 mins by microPET. The format is ADME, organism-based, Macaca mulatta. To be noted: in vivo.
Data set [20] is described as follows: Drug level in normal rhesus monkey thalamus assessed as standard uptake value at 109.4 MBq, iv after 81 mins by microPET. The settings on record: in vivo, 1.35 h. The format is ADME, organism-based, Macaca mulatta.
A short description of data set [21]: Drug level in normal rhesus monkey white matter assessed as standard uptake value at 109.4 MBq, iv after 4.5 mins by microPET. To be noted: in vivo, 0.075 h. The format is ADME, organism-based, Macaca mulatta.
The nature of data set [22]: Drug level in normal rhesus monkey cerebellum assessed as standard uptake value at 109.4 MBq, iv after 47.5 mins by microPET. The format is ADME, organism-based, Macaca mulatta. The settings on record: in vivo. An outline of the steps: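 One normal rhesus monkey received each tracer via the vena saphena, with 1 day between injections. Dynamic μPET ran 180 min for 18F tracers (5×60 s, 5×120 s, 9×300 s, 12×600 s) and 90 min for the 11C tracer (5×60 s, 5×120 s, 9×300 s, 3×600 s). Filtered back-projection reconstruction (RAMP filter) was used. Time-activity curves were drawn to give regional SUV.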

Data set [23] in a line: Drug level in normal rhesus monkey thalamus assessed as standard uptake value at 109.4 MBq, iv after 111 mins by microPET. The format is ADME, organism-based, Macaca mulatta. The settings on record: in vivo.
Data set [24] can be described thus: Drug level in normal rhesus monkey pons assessed as standard uptake value at 152.9 MBq, iv after 2.5 mins by microPET. The format is ADME, organism-based, Macaca mulatta. To be noted: in vivo.
The nature of data set [25]: Drug level in normal rhesus monkey parietal cortex assessed as standard uptake value at 152.9 MBq, iv after 2.5 mins by microPET. It counts as ADME, organism-based, Macaca mulatta. To be noted: in vivo.
Data set [26] in a line: Drug level in normal rhesus monkey white matter assessed as standard uptake value at 152.9 MBq, iv after 1.5 mins by microPET. The settings on record: in vivo, 0.025 h. The format is ADME, organism-based, Macaca mulatta.
A short description of data set [27]: Drug level in normal rhesus monkey pons assessed as standard uptake value at 152.9 MBq, iv after 10 mins by microPET. It counts as ADME, organism-based, Macaca mulatta. To be noted: in vivo.

For `CNc1ccc2nc(-c3ccc([18F])cc3)sc2c1`, the SUV was found to be 3.021 in data set [1]; 0.3 in the data set on Blood; 3.83 in data set [2]; 2 in data set [3]; 4.1 in data set [4]; 2.8 in the data set on Liver [5]. Besides, the figures for the SUV in [6] and in data set [8] were 5.552 and 0.756, respectively. In addition, the Drug uptake came out at 11.76% with Cerebellum; 3.2% in the data set with Kidney; 2.3% with Stomach; 37.2% in the data set with Intestine; 1% in the data set with Heart; 8.3% in the data set with Liver [7]. The Drug uptake in data set [9] amounted to 12.13%.

`CN(C)c1ccc2nc(-c3ccc([18F])cc3)sc2c1`: the SUV in [10] is 2.35; with Blood it was 0.3; in [11], 1.18; in data set [12] it was 1.3; in data set [13] it was 1.3; in [14], 1.99. Besides, the SUV is given as 2.46 in data set [15]; 2 in data set [3]; 3.2 in data set [4]; 1.69 in data set [16]; 3 in the data set with Liver [5]; 0.65 in data set [17]. For the same compound, the Drug uptake in the data set on Cerebellum was found to be 9.23%; in the data set with Kidney, 4.8%; in the data set on Stomach, 1.4%; in the data set on Intestine, 28%; in the data set on Heart it was 1.3%; in the data set on Liver [7], 8%. The compound also had a Drug uptake in data set [9] of 8.84%.

Turning to `Nc1ccc2nc(-c3ccc([18F])cc3)sc2c1`, the SUV with Blood was found to be 0.2; in [18], 0.4; in data set [19], 3.01; in data set [20], 5.18; in data set [3] it was 2.2; in [21], 2.62. The SUV is given as 3.54 in data set [22], 4.47 in data set [4], 1.8 with Liver [5] and 4.72 in data set [23]. In addition, the Drug uptake with Cerebellum is on record as 15.48%; in the data set on Kidney it was 1%; with Stomach, 1.6%; with Intestine, 68.6%; with Heart, 0.7%; with Liver [7] it was 5.6%. The compound also showed a Drug uptake in data set [9] of 13.97%.

As to `[11CH3]Nc1ccc(-c2nc3ccc(O)cc3s2)cc1` [PITTSBURGH COMPOUND B], the SUV in data set [24] was 1.05; in the data set on Blood, 0.4; in data set [25], 1.106; in data set [26] it was 0.292; in [4], 1.33; in data set [27], 2.036. The Drug uptake is recorded as 1.6% in the data set on Cerebellum; 4.8% in the data set with Kidney; 1.1% with Stomach; 42.5% in the data set on Intestine; 2.1% with Heart; 5% with Liver [7]. In addition, the Drug uptake in [9] turned out to be 3.6%.

Values taken from ChEMBL document CHEMBL1154674, “Synthesis and evaluation of three 18F-labeled aminophenylbenzothiazoles as amyloid imaging agents” (J Med Chem, 2009).
